For experiment [1], the target named is Serine/threonine-protein kinase Chk2 (Homo sapiens) (UniProt O96017). Nature of the experiment: Inhibition of human recombinant CHK2 at 40 nM related to control ULK1.
Experiment [2] addresses T1, Beta-adrenergic receptor kinase 1 (Homo sapiens) (UniProt P25098).
T1 sequence (whole entry): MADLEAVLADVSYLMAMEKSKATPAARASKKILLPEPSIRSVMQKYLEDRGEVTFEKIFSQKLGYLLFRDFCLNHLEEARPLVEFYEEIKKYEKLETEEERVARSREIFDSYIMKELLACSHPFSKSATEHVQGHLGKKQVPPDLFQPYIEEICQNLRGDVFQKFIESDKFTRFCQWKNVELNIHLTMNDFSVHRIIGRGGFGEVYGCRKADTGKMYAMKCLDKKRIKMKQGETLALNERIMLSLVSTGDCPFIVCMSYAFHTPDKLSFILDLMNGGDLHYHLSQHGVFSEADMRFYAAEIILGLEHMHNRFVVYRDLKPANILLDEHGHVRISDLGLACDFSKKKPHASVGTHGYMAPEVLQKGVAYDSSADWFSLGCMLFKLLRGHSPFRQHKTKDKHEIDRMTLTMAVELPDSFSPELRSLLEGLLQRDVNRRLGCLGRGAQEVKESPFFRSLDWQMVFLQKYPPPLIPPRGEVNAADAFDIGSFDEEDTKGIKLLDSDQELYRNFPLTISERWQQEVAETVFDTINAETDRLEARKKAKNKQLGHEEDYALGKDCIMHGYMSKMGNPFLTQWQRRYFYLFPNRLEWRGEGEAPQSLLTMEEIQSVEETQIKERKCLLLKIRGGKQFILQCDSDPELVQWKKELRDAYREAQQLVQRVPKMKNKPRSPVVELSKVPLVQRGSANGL
In words: Inhibition of human recombinant BARK1 at 500 nM in presence of ATP by radiometric assay relative to control. The method in brief: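 Part of a radiometric in vitro activity panel of 327 recombinant human kinases. Each kinase was tested in duplicate at one inhibitor concentration. Activity remaining was expressed as a percentage of the vehicle control, and percent inhibition was taken as 100 minus that value.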

The target in experiment [3] is T2, Serine/threonine-protein kinase 17A (Homo sapiens) (UniProt Q9UEE5).
T2 sequence (whole entry): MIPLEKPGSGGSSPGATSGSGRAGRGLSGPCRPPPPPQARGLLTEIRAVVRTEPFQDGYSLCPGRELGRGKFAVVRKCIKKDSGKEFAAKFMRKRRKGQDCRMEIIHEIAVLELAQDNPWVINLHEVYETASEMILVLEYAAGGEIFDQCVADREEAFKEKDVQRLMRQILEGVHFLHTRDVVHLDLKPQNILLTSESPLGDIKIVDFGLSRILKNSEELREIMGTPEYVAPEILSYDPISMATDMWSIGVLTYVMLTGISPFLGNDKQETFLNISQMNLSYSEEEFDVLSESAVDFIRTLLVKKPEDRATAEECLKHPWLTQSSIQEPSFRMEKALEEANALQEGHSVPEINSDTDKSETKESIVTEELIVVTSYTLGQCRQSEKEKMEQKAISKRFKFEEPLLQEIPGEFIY
Nature of the experiment: Inhibition of human recombinant DRAK1 at 500 nM related to control ULK1.

The target in experiment [4] is T3, Serine/threonine-protein kinase D3 (Homo sapiens) (UniProt O94806).
T3 sequence (whole entry): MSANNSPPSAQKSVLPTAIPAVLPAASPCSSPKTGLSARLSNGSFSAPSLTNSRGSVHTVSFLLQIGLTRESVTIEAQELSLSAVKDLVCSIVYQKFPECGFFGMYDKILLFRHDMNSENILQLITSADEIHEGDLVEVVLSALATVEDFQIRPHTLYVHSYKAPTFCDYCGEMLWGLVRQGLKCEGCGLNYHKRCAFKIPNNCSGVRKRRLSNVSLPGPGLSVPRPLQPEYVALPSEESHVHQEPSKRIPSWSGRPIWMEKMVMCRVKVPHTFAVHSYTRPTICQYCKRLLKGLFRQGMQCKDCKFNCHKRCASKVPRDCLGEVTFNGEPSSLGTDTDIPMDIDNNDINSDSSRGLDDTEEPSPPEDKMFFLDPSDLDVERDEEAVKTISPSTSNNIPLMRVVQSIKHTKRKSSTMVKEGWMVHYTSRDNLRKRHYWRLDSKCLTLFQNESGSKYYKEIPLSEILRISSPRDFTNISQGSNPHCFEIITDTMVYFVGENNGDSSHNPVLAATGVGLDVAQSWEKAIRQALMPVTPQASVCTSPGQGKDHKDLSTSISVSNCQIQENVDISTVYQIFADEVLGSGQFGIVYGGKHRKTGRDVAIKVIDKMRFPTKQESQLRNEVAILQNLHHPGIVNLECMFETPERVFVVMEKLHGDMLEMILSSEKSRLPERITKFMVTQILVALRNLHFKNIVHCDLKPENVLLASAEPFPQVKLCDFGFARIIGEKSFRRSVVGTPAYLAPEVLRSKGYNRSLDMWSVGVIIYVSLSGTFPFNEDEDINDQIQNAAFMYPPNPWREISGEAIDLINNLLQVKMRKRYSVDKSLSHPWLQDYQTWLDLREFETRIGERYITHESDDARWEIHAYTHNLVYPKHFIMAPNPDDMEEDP
In words: Inhibition of human recombinant PKD3 at 15 nM in presence of ATP by radiometric assay relative to control.

The target in experiment [5] is Receptor-interacting serine/threonine-protein kinase 2 (Homo sapiens) (UniProt O43353). Nature of the experiment: Inhibition of human recombinant RIPK2 at 15 nM in presence of ATP by radiometric assay relative to control.
Receptor-interacting serine/threonine-protein kinase 2 (Homo sapiens), sequence (O43353 whole entry): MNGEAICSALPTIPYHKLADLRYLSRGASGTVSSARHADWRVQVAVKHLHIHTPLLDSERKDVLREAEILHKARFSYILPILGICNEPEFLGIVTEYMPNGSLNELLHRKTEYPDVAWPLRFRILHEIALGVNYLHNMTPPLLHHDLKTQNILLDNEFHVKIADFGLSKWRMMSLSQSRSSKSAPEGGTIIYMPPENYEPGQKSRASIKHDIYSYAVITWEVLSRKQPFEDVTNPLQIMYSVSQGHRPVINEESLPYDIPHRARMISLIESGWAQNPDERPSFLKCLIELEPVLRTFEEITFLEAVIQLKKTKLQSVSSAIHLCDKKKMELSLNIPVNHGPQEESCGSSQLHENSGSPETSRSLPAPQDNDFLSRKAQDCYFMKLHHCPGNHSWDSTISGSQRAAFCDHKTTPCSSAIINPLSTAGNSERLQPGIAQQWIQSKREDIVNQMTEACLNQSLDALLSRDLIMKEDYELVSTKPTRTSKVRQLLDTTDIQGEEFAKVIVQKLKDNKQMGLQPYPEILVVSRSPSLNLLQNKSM
Experiment [6] deals with MAP kinase-activated protein kinase 2 (Homo sapiens) (UniProt P49137). Nature of the experiment: Inhibition of human recombinant MAPKAPK2 at 15 nM in presence of ATP by radiometric assay relative to control.
MAP kinase-activated protein kinase 2 (Homo sapiens), sequence (P49137 whole entry, looked up): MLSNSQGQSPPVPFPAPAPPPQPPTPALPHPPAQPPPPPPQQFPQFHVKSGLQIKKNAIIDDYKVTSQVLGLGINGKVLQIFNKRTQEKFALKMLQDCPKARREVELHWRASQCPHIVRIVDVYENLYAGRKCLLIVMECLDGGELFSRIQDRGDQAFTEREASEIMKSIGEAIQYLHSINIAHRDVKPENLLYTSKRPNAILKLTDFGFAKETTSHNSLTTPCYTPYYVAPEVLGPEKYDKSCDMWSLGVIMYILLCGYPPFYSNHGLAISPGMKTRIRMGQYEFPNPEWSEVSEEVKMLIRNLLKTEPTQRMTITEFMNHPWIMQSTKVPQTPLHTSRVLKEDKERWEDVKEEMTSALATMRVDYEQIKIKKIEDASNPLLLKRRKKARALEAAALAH

Each structure is given as a SMILES string.

Serine/threonine-protein kinase Chk2 (Homo sapiens), sequence (O96017 whole entry): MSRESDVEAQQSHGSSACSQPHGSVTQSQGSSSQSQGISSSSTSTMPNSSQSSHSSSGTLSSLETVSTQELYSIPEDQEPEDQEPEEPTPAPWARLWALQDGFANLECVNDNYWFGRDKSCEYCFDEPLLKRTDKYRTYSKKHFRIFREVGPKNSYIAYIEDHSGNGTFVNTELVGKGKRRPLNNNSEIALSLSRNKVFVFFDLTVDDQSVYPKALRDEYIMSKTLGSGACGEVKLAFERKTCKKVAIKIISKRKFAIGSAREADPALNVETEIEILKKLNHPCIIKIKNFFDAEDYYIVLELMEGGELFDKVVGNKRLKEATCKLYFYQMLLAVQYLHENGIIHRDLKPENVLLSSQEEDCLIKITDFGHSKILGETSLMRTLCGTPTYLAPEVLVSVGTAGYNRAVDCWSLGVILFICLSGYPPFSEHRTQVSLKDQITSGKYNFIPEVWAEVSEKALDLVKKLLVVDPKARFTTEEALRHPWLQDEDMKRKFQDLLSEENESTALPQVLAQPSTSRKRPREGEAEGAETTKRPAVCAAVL

In the case of `O=C(N[C@@H](C1CC1)C(F)(F)F)c1cc(-c2cnn3cc(-c4ccc(F)cc4)cnc23)cs1`, in experiment [1], the fold change (FC) amounted to 0.

As to `CNC(=O)c1ccccc1Oc1nc(Nc2cc(OC)c(OC)c(OC)c2)ncc1Br`, the inhibition in experiment [2] was 8%. Moreover, the fold change (FC) in experiment [3] was found to be 0.

Regarding `CC(C)[C@H](NC(=O)c1cc(-c2cnn3cc(-c4ccc(OCCN5CCCCC5)cc4)cnc23)cs1)C(F)(F)F`, the figures for the inhibition in experiment [4], in experiment [5] and in experiment [6] were 7%, 10% and 0%, respectively.

One may read the inhibition as the drop in the measured response relative to a control, in per cent.
